For series [1], the system named is A549. Description: Induction of apoptosis in human A549 cells assessed as late apoptosis at 1 uM measured after 12 hrs by Annexin V-FITC/ Propidium iodide stain based flow cytometry assay relative to control. It counts as functional. In a few lines:
(§1)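 Cells double-stained with FITC-annexin V and propidium iodide, then flow cytometry gave the percentages of early and late apoptotic cells.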
For orientation: A flow cytometer gives signals particle by particle.

Series [2] is described as follows: Toxicity in Balb/c mouse assessed as survival rate at 400 mg/kg, ip measured after 15 days. It counts as organism-based. The settings on record: in vivo, time 15 day. The procedure, abridged: (§2)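 Acute toxicity: 8-week-old male BALB/c mice, randomized in groups of n = 10, given a single intraperitoneal injection on day zero (vehicle only, 100, 200, 300 or 400 mg/kg). A further untreated group served as normal control. Survival on day 15 was reported as a percentage.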

Another series has as its system FHC. Description: Cytotoxicity against human FHC cells assessed as inhibtion of cell proliferation measured after 72 hrs by MTT assay. A general note: Tetrazolium assays rely on reduction of a dye to a coloured formazan, in cell work by metabolically active cells.
The target of series [3] is Hepatocyte growth factor receptor (Homo sapiens, UniProt P08581). Description: Inhibition of human c-MET phosphorylation in human A549 cells measured after 1 hr by western blot analysis. As to conditions: dose 2-8 µmol/L. Background: A western blot detects proteins with antibodies after separation by electrophoresis.
Chain of Hepatocyte growth factor receptor (P08581 whole entry): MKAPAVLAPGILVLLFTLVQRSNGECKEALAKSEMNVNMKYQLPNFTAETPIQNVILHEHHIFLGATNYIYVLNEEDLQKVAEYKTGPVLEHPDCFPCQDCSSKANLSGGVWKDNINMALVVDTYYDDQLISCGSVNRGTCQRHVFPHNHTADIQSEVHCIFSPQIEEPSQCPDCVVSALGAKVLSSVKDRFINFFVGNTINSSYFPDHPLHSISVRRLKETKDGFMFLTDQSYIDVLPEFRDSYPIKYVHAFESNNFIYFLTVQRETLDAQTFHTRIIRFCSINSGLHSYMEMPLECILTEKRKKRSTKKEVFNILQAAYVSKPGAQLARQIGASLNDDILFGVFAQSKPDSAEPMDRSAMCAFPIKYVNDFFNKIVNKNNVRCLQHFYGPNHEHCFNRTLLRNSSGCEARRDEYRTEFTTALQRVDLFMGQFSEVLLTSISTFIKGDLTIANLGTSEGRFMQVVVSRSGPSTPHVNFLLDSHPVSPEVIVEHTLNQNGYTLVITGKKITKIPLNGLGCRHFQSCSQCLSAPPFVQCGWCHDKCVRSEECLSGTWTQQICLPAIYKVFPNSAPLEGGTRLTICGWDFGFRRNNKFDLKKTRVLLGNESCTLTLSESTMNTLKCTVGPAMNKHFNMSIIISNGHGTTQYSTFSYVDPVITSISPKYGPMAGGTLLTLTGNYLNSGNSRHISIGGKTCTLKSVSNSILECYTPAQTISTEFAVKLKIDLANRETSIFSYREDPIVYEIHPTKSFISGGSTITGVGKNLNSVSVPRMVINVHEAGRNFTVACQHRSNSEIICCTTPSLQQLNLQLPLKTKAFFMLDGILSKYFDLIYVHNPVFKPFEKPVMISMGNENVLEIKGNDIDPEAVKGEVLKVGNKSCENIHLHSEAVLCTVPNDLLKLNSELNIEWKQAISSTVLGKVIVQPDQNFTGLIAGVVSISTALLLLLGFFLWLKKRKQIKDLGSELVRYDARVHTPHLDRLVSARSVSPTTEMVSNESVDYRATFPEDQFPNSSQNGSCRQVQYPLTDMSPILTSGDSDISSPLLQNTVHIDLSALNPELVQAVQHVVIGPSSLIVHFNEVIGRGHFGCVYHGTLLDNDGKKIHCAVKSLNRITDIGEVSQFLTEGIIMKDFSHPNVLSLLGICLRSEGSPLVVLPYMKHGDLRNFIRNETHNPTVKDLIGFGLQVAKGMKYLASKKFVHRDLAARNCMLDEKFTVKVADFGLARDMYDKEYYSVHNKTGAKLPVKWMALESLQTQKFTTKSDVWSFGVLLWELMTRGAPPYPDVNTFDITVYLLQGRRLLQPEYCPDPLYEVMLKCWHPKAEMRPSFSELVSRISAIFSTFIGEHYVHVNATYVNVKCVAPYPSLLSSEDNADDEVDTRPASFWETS
The nature of series [4]: Toxicity in Balb/c mouse assessed as survival rate at 200 mg/kg, ip measured after 15 days. It counts as organism-based. The settings on record: in vivo, time 15 day. The procedure, abridged:
as §2

Series [5] relates to A549. Description: Induction of apoptosis in human A549 cells assessed as early apoptosis at 1 uM measured after 12 hrs by Annexin V-FITC/ Propidium iodide stain based flow cytometry assay relative to control. Type of series: functional. The procedure, abridged:
as §1

Series [6] in a line: Half life in Balb/c mouse at 2 mg/kg, iv measured after 24 hrs by LC/MS/MS analysis. It counts as ADME, organism-based. The settings on record: in vivo. In a few lines: (§3)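 BALB/c mice dosed once orally at 8 mg/kg or intravenously at 2 mg/kg. Plasma concentration followed over time, and Cmax, Tmax, AUC0-∞, elimination half-life, clearance and oral bioavailability were derived from it.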

Series [7] can be described thus: AUC (0 to infinity) in Balb/c mouse at 8 mg/kg, po measured after 24 hrs by LC/MS/MS analysis. Type of series: ADME, organism-based. Also noted: route oral, time 24 hrs, dose 8 mg/kg. The settings on record: in vivo. The procedure, abridged: as §3
For series [8], the system named is A549. Description: cells. The settings on record: Homo sapiens, A549, 72 h.
Series [9] addresses Epidermal growth factor receptor (Homo sapiens, UniProt P00533). Description: Inhibition of EGFR (unknown origin) using poly (Glu, Tyr)4:1 as substrate in presence of ATP measured after 30 mins by HTRF assay. The procedure, abridged:
(§4)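 Kinase inhibition measured by homogeneous time-resolved fluorescence (HTRF) across a panel of Ron, ALK and other tyrosine kinases, with IC50 as the read-out.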

Series [10] concerns the target Vascular endothelial growth factor receptor 2 (Homo sapiens, UniProt P35968). Kind of series: Inhibition of VEGFR 2 (unknown origin) using poly (Glu, Tyr)4:1 as substrate in presence of ATP measured after 30 mins by HTRF assay.
In series [11] the target is Vascular endothelial growth factor receptor 3 (Homo sapiens, UniProt P35916). Description: Inhibition of FLT-4 (unknown origin) using poly (Glu, Tyr)4:1 as substrate in presence of ATP measured after 30 mins by HTRF assay. In a few lines:
as §4

A short description of series [12]: AUC (0 to infinity) in Balb/c mouse at 2 mg/kg, iv measured after 24 hrs by LC/MS/MS analysis. Type of series: ADME, organism-based. Details: route intravenous, time 24 hrs, dose 2 mg/kg. The settings on record: in vivo. In a few lines:
as §3

Series [13] can be described thus: Toxicity in Balb/c mouse assessed as anaphylactic response at 100 to 200 mg/kg, ip measured after 15 days. It counts as organism-based. As to conditions: in vivo, 360 h, dose 100-200 mg/kg, time 15 day. The procedure, abridged:
(§5)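 Acute toxicity in 8-week-old male BALB/c mice, randomized into groups of n = 10. Single intraperitoneal dose on day 0 of vehicle or 100, 200, 300 or 400 mg/kg, plus an untreated control group. Mice watched for 15 days for deaths, abnormalities, anaphylactic or allergic reactions and body weight loss.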

For series [14], the system named is A549. Description: Induction of cell cycle arrest in human A549 cells assessed as increased accumulation of cells at G2/M phase measured after 24 hrs by Propidium iodide stain based Flow cytometry assay. Type of series: functional. The settings on record: dose 0.25-1 µM. In a few lines: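 A549 cells exposed to vehicle or 0.25, 0.5 or 1.0 µM compound. DNA content measured by propidium iodide staining with RNase and flow cytometry, and the G2/M fraction was scored.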

The subject of the next series is HUVEC. Kind of series: cells. As to conditions: Homo sapiens, 72 h.
For a further series, the system named is HT-29. Kind of series: cells. The settings on record: Homo sapiens, HT-29, 72 h.
Series [15] is described as follows: Toxicity in Balb/c mouse assessed as allergic reaction at 100 to 200 mg/kg, ip measured after 15 days. Type of series: organism-based. As to conditions: in vivo, 360 h, dose 100-200 mg/kg, time 15 day. The procedure, abridged:
as §5

Series [16] in a line: Cmax in Balb/c mouse at 2 mg/kg, iv measured after 24 hrs by LC/MS/MS analysis. The settings on record: in vivo. Also noted: route intravenous, dose 2 mg/kg, time 24 hrs. Type of series: ADME, organism-based. The procedure, abridged: as §3
The nature of series [17]: Selectivity index, ratio of IC50 for human FHC cells assessed as inhibition of cell proliferation to IC50 of HT-29 cells assessed as inhibition of cell proliferation. As to conditions: FHC cells versus HT-29 cells, read-out: Selectivity Index. It counts as toxicity.
Series [18] deals with Platelet-derived growth factor receptor alpha (Homo sapiens, UniProt P16234). Description: Inhibition of PDGFR alpha (unknown origin) using poly (Glu, Tyr)4:1 as substrate in presence of ATP measured after 30 mins by HTRF assay. The procedure, abridged:
as §4

Series [19] deals with A549. Description: Induction of apoptosis in human A549 cells assessed as late apoptosis measured after 12 hrs by Annexin V-FITC/ Propidium iodide stain based flow cytometry assay. It counts as functional, cell-based. As to conditions: dose 0.25-1 µM. The procedure, abridged:
as §1

Each structure is given as a SMILES string. Active and inactive are the calls of the source. The calls are words filed in the database; no cut-off is given here.

Chain of Vascular endothelial growth factor receptor 2 (P35968 whole entry): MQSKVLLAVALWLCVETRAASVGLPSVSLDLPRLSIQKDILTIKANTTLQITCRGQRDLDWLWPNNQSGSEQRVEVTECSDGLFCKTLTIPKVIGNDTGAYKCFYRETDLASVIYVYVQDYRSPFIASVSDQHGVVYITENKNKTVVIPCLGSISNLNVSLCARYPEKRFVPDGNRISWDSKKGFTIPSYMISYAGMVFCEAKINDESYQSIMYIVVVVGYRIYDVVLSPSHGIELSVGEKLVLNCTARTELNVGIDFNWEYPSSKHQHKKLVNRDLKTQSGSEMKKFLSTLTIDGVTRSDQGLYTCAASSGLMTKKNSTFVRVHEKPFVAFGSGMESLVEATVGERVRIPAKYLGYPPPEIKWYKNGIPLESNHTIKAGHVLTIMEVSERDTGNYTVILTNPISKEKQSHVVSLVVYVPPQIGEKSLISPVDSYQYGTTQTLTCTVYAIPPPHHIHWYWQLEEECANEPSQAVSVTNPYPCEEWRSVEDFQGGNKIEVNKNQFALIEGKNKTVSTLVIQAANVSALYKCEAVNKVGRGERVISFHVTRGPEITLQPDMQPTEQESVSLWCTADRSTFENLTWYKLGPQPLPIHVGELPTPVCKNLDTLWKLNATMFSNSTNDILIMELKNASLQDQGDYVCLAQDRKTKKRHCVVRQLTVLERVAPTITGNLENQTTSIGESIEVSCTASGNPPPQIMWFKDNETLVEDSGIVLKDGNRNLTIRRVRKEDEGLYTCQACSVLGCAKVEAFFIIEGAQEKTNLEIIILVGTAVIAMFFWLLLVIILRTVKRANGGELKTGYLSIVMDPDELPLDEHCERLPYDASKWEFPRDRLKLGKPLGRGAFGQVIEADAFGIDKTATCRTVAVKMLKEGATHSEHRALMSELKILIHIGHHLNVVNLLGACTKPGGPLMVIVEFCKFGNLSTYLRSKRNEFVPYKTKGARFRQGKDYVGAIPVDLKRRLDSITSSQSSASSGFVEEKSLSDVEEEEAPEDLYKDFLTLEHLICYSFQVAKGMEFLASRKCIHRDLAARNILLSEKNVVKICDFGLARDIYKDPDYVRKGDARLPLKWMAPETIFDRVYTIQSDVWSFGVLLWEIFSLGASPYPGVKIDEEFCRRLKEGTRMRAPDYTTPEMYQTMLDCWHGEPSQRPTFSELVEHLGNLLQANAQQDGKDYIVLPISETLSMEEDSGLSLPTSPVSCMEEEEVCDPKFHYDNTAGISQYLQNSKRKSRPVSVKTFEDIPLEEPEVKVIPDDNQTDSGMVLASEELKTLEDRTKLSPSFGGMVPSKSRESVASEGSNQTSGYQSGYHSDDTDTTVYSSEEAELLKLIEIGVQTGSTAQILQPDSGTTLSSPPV
Chain of Epidermal growth factor receptor (P00533 whole entry): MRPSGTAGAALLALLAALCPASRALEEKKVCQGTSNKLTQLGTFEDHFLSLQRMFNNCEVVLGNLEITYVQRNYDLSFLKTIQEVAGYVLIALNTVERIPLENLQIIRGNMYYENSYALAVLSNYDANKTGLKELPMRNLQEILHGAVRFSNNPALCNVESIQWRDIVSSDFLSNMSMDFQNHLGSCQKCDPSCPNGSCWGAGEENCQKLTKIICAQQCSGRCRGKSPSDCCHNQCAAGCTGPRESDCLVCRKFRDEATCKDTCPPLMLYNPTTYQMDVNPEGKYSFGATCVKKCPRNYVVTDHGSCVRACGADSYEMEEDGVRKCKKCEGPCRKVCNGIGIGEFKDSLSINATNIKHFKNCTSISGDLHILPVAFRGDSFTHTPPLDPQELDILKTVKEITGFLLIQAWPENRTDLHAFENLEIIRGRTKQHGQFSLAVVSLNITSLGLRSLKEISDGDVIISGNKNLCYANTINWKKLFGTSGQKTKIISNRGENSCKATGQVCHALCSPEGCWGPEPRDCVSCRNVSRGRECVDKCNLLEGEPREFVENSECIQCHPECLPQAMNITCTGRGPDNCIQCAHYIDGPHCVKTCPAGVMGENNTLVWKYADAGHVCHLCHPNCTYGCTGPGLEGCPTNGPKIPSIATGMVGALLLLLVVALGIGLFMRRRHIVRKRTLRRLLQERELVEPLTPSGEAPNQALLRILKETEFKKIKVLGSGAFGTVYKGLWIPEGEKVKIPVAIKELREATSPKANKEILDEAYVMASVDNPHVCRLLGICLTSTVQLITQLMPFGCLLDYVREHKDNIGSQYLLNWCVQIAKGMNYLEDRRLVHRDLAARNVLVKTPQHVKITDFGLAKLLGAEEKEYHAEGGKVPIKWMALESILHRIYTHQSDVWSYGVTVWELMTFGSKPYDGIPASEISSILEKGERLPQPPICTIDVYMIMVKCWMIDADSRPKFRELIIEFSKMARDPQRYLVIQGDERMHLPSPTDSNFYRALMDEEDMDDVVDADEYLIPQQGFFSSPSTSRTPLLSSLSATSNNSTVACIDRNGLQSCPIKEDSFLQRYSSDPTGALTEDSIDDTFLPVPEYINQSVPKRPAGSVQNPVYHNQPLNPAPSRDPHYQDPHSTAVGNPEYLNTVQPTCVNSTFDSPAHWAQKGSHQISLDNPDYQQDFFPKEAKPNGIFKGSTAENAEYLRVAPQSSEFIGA
Chain of Platelet-derived growth factor receptor alpha (P16234 whole entry): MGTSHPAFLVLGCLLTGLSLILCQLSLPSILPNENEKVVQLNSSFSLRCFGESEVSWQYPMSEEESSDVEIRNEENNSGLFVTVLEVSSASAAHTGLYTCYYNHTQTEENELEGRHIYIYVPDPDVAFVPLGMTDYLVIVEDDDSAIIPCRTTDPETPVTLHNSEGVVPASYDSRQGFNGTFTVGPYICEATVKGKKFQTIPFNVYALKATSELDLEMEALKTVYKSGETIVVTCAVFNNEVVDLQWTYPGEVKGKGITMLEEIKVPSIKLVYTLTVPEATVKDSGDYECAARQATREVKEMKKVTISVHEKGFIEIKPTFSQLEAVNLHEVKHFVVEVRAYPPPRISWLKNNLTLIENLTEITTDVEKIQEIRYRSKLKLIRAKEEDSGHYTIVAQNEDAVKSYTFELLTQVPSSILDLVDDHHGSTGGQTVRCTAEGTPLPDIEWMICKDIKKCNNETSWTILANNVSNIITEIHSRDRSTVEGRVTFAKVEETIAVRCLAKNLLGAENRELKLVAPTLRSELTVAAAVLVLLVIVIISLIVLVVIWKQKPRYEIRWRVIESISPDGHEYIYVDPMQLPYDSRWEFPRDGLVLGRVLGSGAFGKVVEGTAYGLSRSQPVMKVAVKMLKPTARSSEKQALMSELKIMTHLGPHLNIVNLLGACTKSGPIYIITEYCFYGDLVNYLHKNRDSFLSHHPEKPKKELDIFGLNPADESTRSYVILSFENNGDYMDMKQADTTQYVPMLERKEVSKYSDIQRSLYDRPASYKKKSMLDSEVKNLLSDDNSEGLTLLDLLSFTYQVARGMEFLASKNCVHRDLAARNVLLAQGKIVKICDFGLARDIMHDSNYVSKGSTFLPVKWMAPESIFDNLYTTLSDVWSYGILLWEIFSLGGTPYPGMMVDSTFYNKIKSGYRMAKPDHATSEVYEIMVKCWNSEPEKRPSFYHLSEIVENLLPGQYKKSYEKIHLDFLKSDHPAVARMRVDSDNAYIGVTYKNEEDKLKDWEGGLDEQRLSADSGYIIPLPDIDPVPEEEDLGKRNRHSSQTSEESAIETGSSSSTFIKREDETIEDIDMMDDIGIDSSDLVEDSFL

As usually defined, the IC50 is the concentration that gives 50% inhibition. For orientation: half-life means the time in which the quantity being followed falls by half. High values mean slow loss, low ones fast loss. In general, Cmax refers to the maximum level reached in the sampled fluid or tissue. Consider `COCC/C(=N\S(=O)(=O)Cc1ccc(Cl)cc1)Nc1ccc(Oc2ccnc3cc(OCCCN4CCOCC4)c(OC)cc23)c(F)c1`, for which the Activity is 30.99% in the series on A549 [1]; 15.69% with A549 [5]; “Non-Toxic” in [13]; “Dose-dependent effect” in the series on A549 [14]; “Non-Toxic” in series [15]; “Dose-dependent effect” in the series on A549 [19]. Further, the survival at 360 h in series [2] was 50%; in series [4], 100%. The IC50 in the series with FHC was 6120 nM; in the series with A549 [8] it was 280 nM; in series [9], more than 10000 nM; in series [10], 673 nM; in [11], 358 nM; with HUVEC it was 1350 nM. Besides, the half-inhibitory concentration (IC50) with HT-29 came out at 320 nM; in series [18], 384 nM. In addition, the inhibition entry in series [3] was “Active”. In series [6], this molecule had a half-life of 1.8 h. In addition, the AUC in series [7] came to 6.8 µg/h/mL; in [12], 2.3 µg/h/mL. This molecule gave a Cmax in series [16] of 676 ng/mL. Further, in series [17], the selectivity ratio was 19.1.

The values are drawn from ChEMBL document CHEMBL4765349, “Design, synthesis and biological evaluation of novel N-sulfonylamidine-based derivatives as c-Met inhibitors via Cu-catalyzed three-component reaction” (Eur J Med Chem, 2020).
